This is a sample that favours compounds with a hit; in the whole collection about 2.1% have one here.
SUMO Mot1 rescue: blocks SUMOylation pathway, rescuing yeast Mot1-301 growth | AID 2716 | S. cerevisiae Mot1-301 growth rescue, ATP luminescence, 38.5C; percent above DMSO median, 100 means doubled | growth rescue, % at 18.8 µM | actives 1% (n = 320,000);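 active = every valid replicate shows activation above 250% relative to neutral control wells; inactive = the rest, any valid replicate at or below 250%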;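 note: OY570 slx delta 5 strain wells were the positive control but not used for scaling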
RTF Ca sens act: cardiac RTF calcium sensitization; IANBD-labeled TnC RTF fluorescence at EC20 calcium; 0% EC20 calcium, 100% full calcium; activation, % at 7.2 µM; actives 0.24% (n = 340,000); AID 493008;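 active = activation above the mean over all tested compounds plus 3 SD, cut at about 30% in these data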;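 note: rise in fluorescence read as greater calcium sensitivity of cardiac thin filaments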
RTF Ca sens inh: cardiac RTF calcium desensitization; P19429+P45379; IANBD-labeled cardiac RTF, Ca2+ fluorescence; inhibition, % at 7.15 µM; actives 0.12% (n = 340,000); AID 493244;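 active = inhibition above the mean inhibition of all tested compounds plus 3 SD, cut at about 17% in these data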;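 note: assay run at fixed EC70 calcium of 1.6 mM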
ARNT-TACC3 inh: disrupts binding between human ARNT and TACC3. Q9Y6A5. AlphaScreen His-ARNT PAS-B/GST-TACC3 binding, luminescence; TACC3 fragment carries E629A point mutation. inhibition, % at 9.99 µM. actives 0.66% (n = 390,000). AID 623870;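 active = mean inhibition of replicates at least 50% and at least half of replicates each reaching 50%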;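 note: 0% = complete ARNT plus TACC3 wells and 100% = ARNT alone without TACC3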
Efflux pump mplx: blocks antifungal efflux pumps in multiplex yeast assay | inhibition, % at 10 µM | S. cerevisiae Candida pump triplex, Nile Red efflux | actives 0.44% (n = 330,000);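 active = plate passing quality check with inhibition over a set limit, or well fluorescence over plate mean plus 4 SD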;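 note: Nile Red retained in pooled yeast measured as flow cytometry median fluorescence; 0% = buffer negative control and 100% = Enniatin B positive control; higher means more Nile Red kept so more efflux inhibition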
UCH37 DUB inh: inhibitors of human deubiquitinating enzyme UCH37; purified proteasome/UCH37, Ub-AMC cleavage fluorescence; actives 0.33% (n = 330,000); Q9Y5K5; inhibition, % (concentration not given with the values);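 active = mean inhibition over replicate wells above about 20%, limit read from the data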;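 note: 0% = compound-free wells with enzyme and 100% = wells lacking proteasome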
Target sequence (Q9Y5K5 whole entry, looked up): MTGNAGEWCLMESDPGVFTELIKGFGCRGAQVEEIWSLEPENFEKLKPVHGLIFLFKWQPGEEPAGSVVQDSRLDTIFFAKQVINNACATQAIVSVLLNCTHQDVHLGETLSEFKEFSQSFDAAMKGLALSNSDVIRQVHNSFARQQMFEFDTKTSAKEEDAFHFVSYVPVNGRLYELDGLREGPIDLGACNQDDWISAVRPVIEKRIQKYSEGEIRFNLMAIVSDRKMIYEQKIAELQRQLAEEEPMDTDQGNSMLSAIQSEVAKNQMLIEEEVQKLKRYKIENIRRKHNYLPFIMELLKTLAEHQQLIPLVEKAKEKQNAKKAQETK
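system = Proteasome-associated human UCH37 deubiquitinase | amount = 0.15 nM proteasome as dispensed | medium = pH 7.4 Tris-HCl (50 mM) with ovalbumin, ATP-MgCl2, DTT | incubation = 30 min preincubation with enzyme, 25 min cleavage at room temperature | detection = AMC fluorescence 355/460 nm | read-out basis = percent inhibition | controls = no-proteasome and no-compound wells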
* marks the source's active call; other numbers are inactive results; i = inactive; . = not tested or not shown; + = active, no number.

SMILES	SUMO Mot1 rescue	RTF Ca sens act	RTF Ca sens inh	ARNT-TACC3 inh	Efflux pump mplx	UCH37 DUB inh
O=S(=O)(NC1CCCCC1)c1ccc(-c2csnn2)s1	297*	-2	-11	-3	0	3
Cc1cc(N2CCCC2)ccc1C=Nn1cnnc1	.	.	.	.	.	-36
COc1cccc2c1C(=O)c1c(O)c3c(c(O)c1C2=O)CC(O)(C(=O)CO)CC3OC1CC(N(C)C)C(O)C(C)O1 (stereo not drawn)	.	201*	-269	11	.	.
O=C(Cc1n[nH]c(=O)[nH]c1=O)NN=Cc1cccc(O)c1	.	.	.	.	.	0
O=C(O)C1Nc2c(cccc2C(F)(F)F)C2C=CCC12 (stereo not drawn)	68	.	.	.	0	.
Cc1cc2c(cc1C)C(=O)C(Br)=C(N)C2=O	.	-9	0	7	.	4
COc1ccccc1N1CCN(N=Cc2ccccc2)CC1	.	.	.	.	.	3
Clc1cccc(N/N=C/c2ccc(N3CCOCC3)cc2)c1	326*	-6	-6	-1	0	.
COc1cccc(N=Nc2c(=O)[nH]n3c(=O)c4c([nH]c23)CCC4)c1	6	-1	0	18	0	20*
O=C1N/C(=C/c2ccc(N3CCCC3)cc2)C(=O)N1c1ccccc1	-4	6	-8	24	0	1
Cc1ccc(S(=O)(=O)NCCc2cn3nc(C)c(C)nc3n2)cc1C	267*	0	-4	-3	0	.
Cc1nc(N=C(N)NC(=O)N2c3ccccc3Sc3ccccc32)nc2ccccc12	.	.	.	.	.	-1
CC(C)CC(=O)NC(=S)Nc1cccc(NC(=O)c2ccccc2Cl)c1	-7	3	-6	6	0	2
Nc1c(C(=O)NCC2CCCO2)sc2nc3c(c(-c4ccco4)c12)CC/C3=C\c1ccco1 (stereo not drawn)	.	11	25*	-2	.	8
COc1ccccc1/C=C/C=NNC(=O)Cc1cccs1	.	.	.	.	.	3
CSc1ccc(C(=O)C2CCCN(C(=O)c3cc4cc(F)ccc4[nH]3)C2)cc1 (stereo not drawn)	447*	-4	9	-8	0	-2
O=c1c2c(-c3ccc(Cl)cc3)csc2ncn1N=Cc1cccc([N+](=O)[O-])c1O	.	.	.	.	.	6
COc1ccc2nnc(-c3ccccc3)n2n1	.	3	-1	-2	0	-15
CC(=O)Nc1ccc(S(=O)(=O)NNC(=S)NCc2ccco2)cc1	-8	1	-10	7	0	4
Cc1ccc(C=Nn2c(COc3ccccc3)n[nH]c2=S)s1	.	.	.	.	.	6
Cc1cc2c(N=O)c(NO)ccc2[nH]1	-7	-3	-6	80*	0	7
O=C(NN=Cc1ccncc1)c1ccccc1	.	.	.	.	.	31*
COc1cc2c(cc1OC)-c1cc(NC3CC3)nc(=O)n1CC2	0	1	-17	53*	0	-4
CCn1nc(CC(=O)Nc2ccc(-n3cnnn3)c(OC)c2)c2ccccc2c1=O	-2	9	-6	-1	0	3
COC(=O)CNC(=O)COC(=O)/C=C/c1cccs1	-32	-1	4	-4	0	7
SMILES	SUMO Mot1 rescue	RTF Ca sens act	RTF Ca sens inh	ARNT-TACC3 inh	Efflux pump mplx	UCH37 DUB inh
CN1C(c2ccccc2)CCOS1(=O)=O (stereo not drawn)	8	6	0	-12	0	2
COc1ccc(S(=O)(=O)Nc2c(C)n(C)n(-c3ccccc3)c2=O)cc1C(=O)O	274*	0	-10	18	0	1
O=C(NC(Cc1ccccc1)C(=O)O)/C(=C/c1ccccc1)NC(=O)c1cccc(Br)c1 (stereo not drawn)	-13	-1	6	-5	0	31*
O=C1C2=C(c3ccccc31)[N+](=O)C1CCCCC1N2[O-] (stereo not drawn)	-10	-1	6	17	0	27*
N#C/C(=C\c1ccc(N2CCCCC2)o1)C(=O)Nc1cccc(Br)c1	15	146*	-155	-7	0	4
O=C(CNC(=O)c1cccs1)NN=Cc1ccco1	.	.	.	.	.	-2
COc1cc(/C=C(\NC(=O)c2ccccc2)C(=O)N2CC3CC(C2)c2cccc(=O)n2C3)cc(OC)c1OC (stereo not drawn)	+	-1	-10	-19	0	2
C=CCN1c2ccccc2[C@]23C[C@@H](C(=O)OC)N(C(=O)CC(C)C)C2=NC(C(=O)OC)=C(C(=O)OC)[C@H]13	11	-6	-2	2	0	3
O=CN1CCCN(Cc2nc(-c3cccc(Cl)c3)no2)CC1	-18	2	-7	.	0	30*
Cc1nnc(NC(=O)c2cccc(S(=O)(=O)N3CCOCC3)c2)s1	2	1	-4	3	0	12
Cc1ccc(C(=O)ON=Cc2c(Cl)n(C)c3ccccc23)cc1	.	.	.	.	.	1
COc1ccc(CCNc2nc(-c3ccccn3)cs2)cc1OC	2	-4	-1	65*	0	.
Cc1ccc(CN2CCN(N=Cc3ccc(C)s3)CC2)cc1	.	.	.	.	.	5
Nc1nnc(CC(=O)NN=Cc2ccccc2OCc2ccc(F)cc2)s1	.	.	.	.	.	0
CCN(CC)c1ccc(N=Nc2ncn[nH]2)cc1	-11	.	.	70*	1	15
O=C(NC(=S)NNC(=O)c1ccccc1O)c1cccnc1	9	1	-13	67*	0	6
O=C(NN=C/C(Br)=C/c1ccccc1)c1n[nH]c2c1CCC2	.	.	.	.	.	7
NC(=NO)c1ccc(Oc2ccccc2Cl)c([N+](=O)[O-])c1	.	.	.	.	.	4
O=C(CN(Cc1ccc2c(c1)OCO2)C(=O)CNC(=O)c1ccco1)NC1CCCCC1	335*	3	-2	3	0	2
CCC(C)(C)c1ccc(OCCCC[n+]2ccccc2)c(C(C)(C)CC)c1	290*	-3	-1	2	1	6
COc1ccc(-n2ncc3c2CC(C)(C)CC3NC(=O)c2ccnn2C)cc1 (stereo not drawn)	-4	-8	5	10	0	0
O=C(/C(=C(\[O-])c1ccccc1)[n+]1ccc2ccccc2c1)c1ccccc1	5	-4	-14	50*	0	3
CCN1CCCCC(=NO)C(=NO)CCCC1	.	.	.	.	.	0
O=C(Nc1nnc(C2=COCCO2)o1)c1ccc(F)cc1	178	-3	-6	50*	0	7
CCN(CC)CCNC(=O)c1c(O)c2c([nH]c1=O)CCCC2	-4	-3	-2	-10	0	4
O=C(NN=Cc1cn[nH]c1-c1ccccc1)c1cccnc1	.	.	.	.	.	1
COc1cc(C=NNC(=O)CC2C(=O)NN=C2C)ccc1O (stereo not drawn)	.	.	.	.	.	0
CN1CC=C2C(C#N)=C(N)C(C#N)(C#N)C(c3ccsc3)C2C1 (stereo not drawn)	-10	28	-33	2	0	-10
C/C=C/c1cccc(-c2nc(C(=O)NCc3ccncc3)cc3c2[C@H](CCO)N([S@@](=O)C(C)(C)C)C3)c1	.	.	.	52*	.	.
O=C(Nc1nnc(C2=COCCO2)o1)c1ccc(Cl)cc1	-2	-2	-7	52*	0	2

Bioassay records (PubChem BioAssay)
